Source: PubChem (several laboratories)
HSP90 refold inh = HSP90 inhibitors, primary screen, cell lysate, luminescence; Rabbit reticulocyte lysate, luciferase refolding luminescence, 3 h; Heat shock protein HSP 90 (rabbit reticulocyte lysate; luciferase refolding); inhibition, % at 5.6 µM; hit rate 0.91% among 290,000; AID 1789, 2009;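 active = inhibition above the screen-wide mean plus 3 SD, computed separately per campaign, cut at about 16% in these data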;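 also: inhibitors lower the luminescence because luciferase stays unfolded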
HSF1 inh = HSF1 inhibitors in luciferase reporter cells, primary screen, cell-based, NIH3T3, luminescence; hit rate 0.77% among 300,000; AID 2098, 2009; activity change, negative = inhibition, % at 7.5 µM (by protocol); NIH3T3-HGL HSE-luciferase, MG132-induced, luminescence 8 h; active compounds read low;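 active = more than half of replicate wells show activity change below -50%, luminescence cut by over half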;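 also: luciferase reports HSF-1 transcriptional activity via heat shock element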
HSF1 activator = HSF-1 activators, primary screen, NIH3T3-HGL cells, MG132 stress, luminescence, single point; activation, % at 9 µM; NIH3T3-HGL HSF-1 luciferase reporter, 8 h; 100% = twice DMSO control signal; hit rate 1.7% among 300,000;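 active = mean replicate activation of at least 50% with a set share of replicates each reaching 50%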
Lipid droplet = inhibitors of hepatocyte lipid droplet formation, primary screen, imaging, high-throughput imaging, BODIPY stain | hit rate 0.4% among 240,000 | inhibition, % at 6.5 µM | AML12 mouse hepatocytes, oleate lipid droplets | AID 1656, 2009;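 active = lipid droplet intensity inhibited by at least 50%, with more than 500 cells counted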
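Material – AML12 mouse liver cells · Also added – oleate loading, 100 µM · Compound dosing – 6.5 µM single-point dosing · Times – overnight treatment with compound plus oleate · Measured by – fluorescence imaging, 20x objective, two fields per well · Read-out – percent inhibition of filter-corrected integrated lipid droplet intensity per well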
NS3 helicase inh = inhibitors of HCV NS3 helicase, primary screen, biochemical, Cy5 molecular beacon fluorescence; NS3 helicase DNA unwinding; AID 1800, 2009; inhibition, % at 10.9 µM; Hepatitis C virus NS3 helicase; hit rate 0.56% among 290,000;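 active = inhibition above the mean of all tested compounds plus 3 SD, set per campaign, cut at about 35% in these data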
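Measured by: Cy5 fluorescence, 0 and 60 min reads / Assay system: NS3 helicase fragment of HCV / Control set: low DMSO, high thioflavine S at 110 µM / Times: 1 h reaction at 25 °C, ATP-initiated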
NS3 helicase cf = HCV NS3 helicase inhibitors, retest, confirmation, biochemical, Cy5 molecular beacon fluorescence, triplicate; shares compounds with NS3 helicase inh; NS3 helicase DNA unwinding; inhibition, % at 10.9 µM; hit rate 31% among 1,600;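 active = inhibition above the mean of all tested compounds plus 3 SD, cutoff set per campaign, cut at about 36% in these data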
DNA FID counter = compounds displacing fluorescent DNA intercalator, artefact control for HCV NS3 helicase inhibitor project, biochemical, FID fluorescence, triplicate; shares compounds with NS3 helicase inh; DNA fluorescent intercalator displacement; inhibition, % at 7.9 µM; hit rate 4% among 1,600; in the data active = inhibition above about 37%;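 also: higher means more displacement of ethidium bromide from the DNA hairpin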
FID counter DR = compounds displacing fluorescent intercalator from DNA, dose response, counter-screen for HCV NS3 helicase inhibitor project, biochemical, fluorescence | IC50, µM | AID 2172, 2009 | 120 tested, under 10 active | fluorescent intercalator displacement from DNA | shares compounds with NS3 helicase inh; call rule not given here
Of the large screens only hits and unclear results are named; the others gave an inactive call (follow-up assays come after a bar, where shown). Compounds with a hit are over-represented: about 3.8% of the library has one in this group of screens.

Nc1c(C(=O)NC2CCCC2)sc2nc(-c3cccs3)ccc12	HSF1 activator 56, NS3 helicase inh 56 | NS3 helicase cf inactive | DNA FID counter inactive
CCOC(=O)c1c(N2C(=O)Nc3ccccc3N2O)sc2c1CCCCC2	NS3 helicase inh 47 | NS3 helicase cf 75 | DNA FID counter inactive
N#C/C(=C\c1ccccc1C(F)(F)F)C(=O)Nc1ccccc1	none
Cn1cccc1CC(=O)NNC(=O)Nc1cccc(Cl)c1	NS3 helicase inh 37.6 | NS3 helicase cf inactive | DNA FID counter inactive
Cc1ccc(S(=O)(=O)N2CCCCC2)cc1NC(=O)COC(=O)C1CC2C=CC1C2 (centres undefined)	none
CCCN(CC#CC(O)(c1ccccc1)c1cccnc1)CCC (centres undefined)	NS3 helicase inh 45 | NS3 helicase cf inactive | DNA FID counter inactive
CC(=C\c1ccccc1)/C=C1/SC(=S)N(CCC(=O)O)C1=O	NS3 helicase inh 51 | NS3 helicase cf 65 | DNA FID counter inactive
COc1ccc([N+](=O)[O-])cc1NC(=O)c1ccc(-n2nc(C)cc2C)cc1	none
CCOC(=O)COC(=O)c1ccc(O)cc1	none
CCCC1Cc2c(sc(N)c2C#N)CO1 (centres undefined)	none
COc1ccc(Sc2ccc(/C=C3\C(=O)NN(c4ccccc4)C3=O)o2)cc1	NS3 helicase inh 47 | NS3 helicase cf 60 | DNA FID counter inactive
Clc1cccc(C2Nc3cccc4cccc(c34)N2)c1	NS3 helicase inh 55 | NS3 helicase cf inactive | DNA FID counter inactive
O=C1NN(c2ccccc2)C(=O)/C1=C\c1ccccc1	NS3 helicase inh 49 | NS3 helicase cf inactive | DNA FID counter inactive
O=C1C=C(c2ccccc2)CC(c2ccc(F)cc2)C1 (centres undefined)	none (no result: HSP90 refold inh, Lipid droplet, NS3 helicase inh)
O=C(COC(=O)CCc1c[nH]c2ccccc12)NCc1ccccc1	NS3 helicase inh 42.8 | NS3 helicase cf inactive | DNA FID counter inactive
CCOC(=O)c1c(NC(=O)Cn2ccsc2=N)sc(C)c1C	none
CN(Cc1cccc(Cl)c1)C(=O)C1CCC(=O)N(C2CC2)C1 (centres undefined)	none
CCCCOc1ccc(-c2cc(C(F)(F)F)c(C#N)c(SCC(=O)O)n2)cc1	NS3 helicase inh 43 (no result: HSF1 inh, HSF1 activator) | NS3 helicase cf 81 | DNA FID counter inactive | FID counter DR inactive
O=C(NNC(=O)c1cc2ccccc2cc1O)Nc1ccccc1F	NS3 helicase inh 46 | NS3 helicase cf inactive | DNA FID counter inactive
Cc1ccc(CC(=O)O/N=C(\N)Cc2ccc([N+](=O)[O-])cc2)cc1	NS3 helicase inh 38 | NS3 helicase cf inactive | DNA FID counter inactive
CC(=O)c1ccc(OC(=O)Cc2cccc3ccccc23)cc1	none
CCOc1ccccc1N1C(=O)CC(Nc2ccc(N3CCOCC3)cc2)C1=O (centres undefined)	NS3 helicase inh 42.4 (no result: Lipid droplet) | NS3 helicase cf inactive | DNA FID counter inactive
O=c1[nH]c(CSc2nc3ccccc3s2)nc2ccccc12	none
